This note sets out measurements from ChEMBL document CHEMBL2062399, “Design, synthesis, and structure-activity relationships of a series of 2-Ar-8-methyl-5-alkylaminoquinolines as novel CRF₁ receptor antagonists” (Bioorg Med Chem Lett, 2012).

As usually defined, the pIC50 is the negative decadic logarithm of the IC50, by convention in mol/L. As usually defined, the inhibition in vivo is the relative decrease from the control value, in per cent. A high value points to strong suppression.

The target in experiment [1] is T1, Corticotropin-releasing factor receptor 1 (Homo sapiens, UniProt P34998).
T1 sequence (P34998 whole entry): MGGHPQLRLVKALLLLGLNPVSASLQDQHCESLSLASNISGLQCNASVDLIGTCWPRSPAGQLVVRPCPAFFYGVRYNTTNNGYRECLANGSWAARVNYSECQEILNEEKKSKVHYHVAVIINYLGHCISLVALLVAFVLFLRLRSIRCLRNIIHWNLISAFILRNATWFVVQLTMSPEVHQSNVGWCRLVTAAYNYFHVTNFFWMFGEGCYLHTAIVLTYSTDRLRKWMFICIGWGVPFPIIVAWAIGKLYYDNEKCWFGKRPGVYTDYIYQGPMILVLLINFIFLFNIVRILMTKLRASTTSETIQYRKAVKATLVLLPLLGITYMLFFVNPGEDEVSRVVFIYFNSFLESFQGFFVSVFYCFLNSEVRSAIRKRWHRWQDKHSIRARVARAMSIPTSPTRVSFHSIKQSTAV
In words: Displacement of [125I]-CRF from human CRF1 receptor expressed in HEK293 cells after 2 hrs. It is filed as cell-based. The method in brief:
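Scintillation proximity assay with HEK293 membranes expressing human CRF1 (5 µg/well), WGA-coated SPA beads and 0.1 nM [125I] human/rat CRF. Buffer pH 7.0 with 10 mM MgCl2, 2 mM EGTA, 1.5% BSA and protease inhibitors. Nonspecific binding with 0.4 µM unlabeled sauvagine. Incubated over 2 h at room temperature, then centrifuged and counted. Specific binding taken as % of total, IC50 from concentration-response curve.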
(In general: In a radioligand displacement assay an active substance lowers the binding of a labelled ligand.)

Experiment [2] concerns the target T1, Corticotropin-releasing factor receptor 1. In words: Antagonist activity at human CRF1 receptor expressed in HEK293 cells assessed as inhibition of CRF-stimulated intracellular cAMP accumulation after 30 mins by enzyme immunoassay. Type of experiment: functional, cell-based. The method in brief: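 HEK293 cells stably expressing human CRF1, seeded at 5×10^4 cells/well in DMEM with 0.1% FBS and 1 mM IBMX. After 30 min preincubation, compound added for 30 min at 37 °C, then 1 nM human/rat CRF for 30 min at 37 °C. Lysed cAMP measured by EIA, basal subtracted, expressed as % of total production. IC50 from concentration-response curve.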
In general terms: Changes in cAMP serve as a functional read-out for many G protein-coupled receptors.

A further experiment has as its system Rattus norvegicus. In words: Inhibition of CRF-induced fecal pellet output in rat at 10 mg/kg, po administered 1 hr before CRF challenge by measuring decrease in fecal weight after 4 hrs. Type of experiment: functional. The settings on record: Feces. The essentials: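 Rats dosed orally at 10 mg/kg 1 h before intravenous CRF (10 µg/kg). Fecal weight measured 4 h after CRF injection and compared with the vehicle + CRF group. 6–7 rats/group, mean ± S.E.M., unpaired t test.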

SMILES strings stand for the structures. pIC50: −log10 of the molar value.

For the compound `CCN(CC)c1ccc(C)c2nc(-c3c(OC)cc(COC)cc3OC)c(F)cc12`, the negative logarithm of the IC50 (pIC50) in experiment [1] is 6.84; in experiment [2], 6.88.
For the compound `COCCNc1ccc(C)c2nc(-c3c(OC)cc(COC)cc3OC)c(C)cc12`, the negative-log IC50 (pIC50) in experiment [1] was < 6.00.
As for `CCN(CC)c1ccc(C)c2nc(-c3c(OC)cc(COC)cc3OC)c(Cl)cc12`, the pIC50 was 7.09 in experiment [1] and 7.35 in experiment [2].
For `CCN(CC)c1ccc(C)c2nc(-c3c(OC)cc(COC)cc3OC)c(C)cc12`, the pIC50 is 7.10 in experiment [1] and 7.62 in experiment [2]. In addition, the inhibition in vivo at 10 mg/kg in the experiment with Rattus norvegicus stood at 63%.
As for `CCN(CC)c1ccc(C)c2nc(-c3c(OC)cc(COC)cc3OC)ccc12`, the pIC50 is 6.74 in experiment [1] and 6.42 in experiment [2].
On the same counts, the results for `COCc1cc(OC)c(-c2nc3c(C)ccc(N(C)C)c3cc2C)c(OC)c1` are 6.67 and < 6.00.
On the same counts, the results for `CCN(CCOC)c1ccc(C)c2nc(-c3c(OC)cc(COC)cc3OC)c(C)cc12` are 6.96 and 7.64.
Regarding `CCC(CC)Nc1ccc(C)c2nc(-c3c(OC)cc(COC)cc3OC)c(C)cc12`, the pIC50 in experiment [1] is < 6.00.
On the same count and under the same terms, to `COCc1cc(OC)c(-c2nc3c(C)ccc(N(CC4CCOCC4)CC4CC4)c3cc2C)c(OC)c1` belongs 6.54; to `CCCN(CCC)c1ccc(C)c2nc(Oc3c(OC)cc(COC)cc3OC)c(C)cc12`, < 6.00.
For `CCCN(CCC)c1cccc2nc(-c3c(OC)cc(COC)cc3OC)c(C)cc12`, the pIC50 was 6.56 in experiment [1] and 7.01 in experiment [2].
For the compound `COCc1cc(OC)c(-c2nc3c(C)ccc(N(CC4CC4)CC4CC4)c3cc2C)c(OC)c1`, the pIC50 in experiment [1] is 7.06; in experiment [2], 7.34. Also, the inhibition in vivo at 10 mg/kg with Rattus norvegicus was found to be 53%.
As to `CCCN(CCC)c1ccc(CC)c2nc(-c3c(OC)cc(COC)cc3OC)c(C)cc12`, the pIC50 in experiment [1] is 6.94; in experiment [2] it was 6.43.
As for `COCc1cc(OC)c(-c2nc3c(C)ccc(N(CC4CC4)C4CCOCC4)c3cc2C)c(OC)c1`, the pIC50 in experiment [1] was 6.61.
Take `CCCN(CCC)c1ccc(C)c2nc(-c3c(OC)cc(COC)cc3OC)c(C)cc12`: the figures for the pIC50 in experiment [1] and in experiment [2] were 7.06 and 7.15, respectively. Also, the inhibition in vivo at 10 mg/kg in the experiment with Rattus norvegicus amounted to 64%.
Turning to `COCCN(C)c1ccc(C)c2nc(-c3c(OC)cc(COC)cc3OC)c(C)cc12`, the pIC50 was 7.05 in experiment [1] and 6.76 in experiment [2].
